Experimental data from the M2OR odorant receptor database.

How the values were obtained:
Conditions in all cases: stereoisomer not certain
UniProt Q8VGX8 = molecular target: T1, UniProt Q8VGX8
T1 sequence (whole entry): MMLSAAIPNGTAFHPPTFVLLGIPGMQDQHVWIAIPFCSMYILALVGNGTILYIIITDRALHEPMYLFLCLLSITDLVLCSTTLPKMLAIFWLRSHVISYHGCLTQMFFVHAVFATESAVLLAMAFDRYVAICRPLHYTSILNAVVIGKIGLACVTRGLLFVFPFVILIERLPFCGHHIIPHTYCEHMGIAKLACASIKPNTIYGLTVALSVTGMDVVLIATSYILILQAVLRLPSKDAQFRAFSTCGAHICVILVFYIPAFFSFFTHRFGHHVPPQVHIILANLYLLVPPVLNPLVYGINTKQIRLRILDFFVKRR
Method in brief: (§1)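 Assay methods differ from source to source, frequently being transient luciferase assays in mammalian cell lines. For each receptor–molecule pair, the label responsive (active) applies when the original authors judged the measured signal statistically different from baseline, and non-responsive (inactive) applies otherwise.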

UniProt Q8VGY6 = molecular target: T2, UniProt Q8VGY6
T2 sequence (whole entry): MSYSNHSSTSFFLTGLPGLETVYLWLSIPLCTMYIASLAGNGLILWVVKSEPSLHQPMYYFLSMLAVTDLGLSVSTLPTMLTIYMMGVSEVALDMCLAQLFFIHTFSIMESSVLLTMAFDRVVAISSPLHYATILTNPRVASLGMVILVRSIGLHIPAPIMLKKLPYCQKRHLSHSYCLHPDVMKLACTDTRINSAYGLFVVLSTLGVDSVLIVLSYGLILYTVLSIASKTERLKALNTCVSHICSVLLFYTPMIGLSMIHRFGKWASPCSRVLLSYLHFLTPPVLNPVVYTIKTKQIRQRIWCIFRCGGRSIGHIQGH
Method in brief: as §1

UniProt Q8VGZ2 = molecular target: T3, UniProt Q8VGZ2
T3 sequence (whole entry): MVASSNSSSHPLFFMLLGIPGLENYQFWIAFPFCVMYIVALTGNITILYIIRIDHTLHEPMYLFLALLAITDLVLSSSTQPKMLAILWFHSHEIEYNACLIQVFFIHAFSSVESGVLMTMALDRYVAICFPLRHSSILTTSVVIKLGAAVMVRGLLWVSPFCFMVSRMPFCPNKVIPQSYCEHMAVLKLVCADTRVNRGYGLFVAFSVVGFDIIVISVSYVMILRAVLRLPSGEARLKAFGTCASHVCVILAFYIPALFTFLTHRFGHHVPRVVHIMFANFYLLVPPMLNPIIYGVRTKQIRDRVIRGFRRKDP
Method in brief: as §1

UniProt Q8VGZ7 = molecular target: T4, UniProt Q8VGZ7
T4 sequence (whole entry): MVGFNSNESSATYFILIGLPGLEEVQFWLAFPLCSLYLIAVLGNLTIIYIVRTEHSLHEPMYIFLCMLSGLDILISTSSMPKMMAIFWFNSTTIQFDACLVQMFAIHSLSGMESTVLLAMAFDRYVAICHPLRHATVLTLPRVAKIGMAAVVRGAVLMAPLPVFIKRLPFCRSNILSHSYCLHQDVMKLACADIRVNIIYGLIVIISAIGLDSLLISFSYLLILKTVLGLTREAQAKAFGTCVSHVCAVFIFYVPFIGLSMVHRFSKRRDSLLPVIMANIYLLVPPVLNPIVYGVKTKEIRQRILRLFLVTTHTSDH
Method in brief: as §1

UniProt Q8VH10 = molecular target: T5, UniProt Q8VH10
T5 sequence (whole entry): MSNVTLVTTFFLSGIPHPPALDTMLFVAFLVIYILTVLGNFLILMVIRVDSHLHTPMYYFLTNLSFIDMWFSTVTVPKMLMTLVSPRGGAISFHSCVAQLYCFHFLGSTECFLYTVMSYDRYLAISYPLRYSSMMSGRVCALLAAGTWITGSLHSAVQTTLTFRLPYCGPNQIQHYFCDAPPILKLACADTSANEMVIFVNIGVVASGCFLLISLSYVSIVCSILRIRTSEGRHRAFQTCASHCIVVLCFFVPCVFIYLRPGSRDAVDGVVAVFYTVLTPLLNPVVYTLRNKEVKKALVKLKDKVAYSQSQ
Method in brief: as §1

UniProt Q8VH16 = molecular target: T6, UniProt Q8VH16
T6 sequence (whole entry): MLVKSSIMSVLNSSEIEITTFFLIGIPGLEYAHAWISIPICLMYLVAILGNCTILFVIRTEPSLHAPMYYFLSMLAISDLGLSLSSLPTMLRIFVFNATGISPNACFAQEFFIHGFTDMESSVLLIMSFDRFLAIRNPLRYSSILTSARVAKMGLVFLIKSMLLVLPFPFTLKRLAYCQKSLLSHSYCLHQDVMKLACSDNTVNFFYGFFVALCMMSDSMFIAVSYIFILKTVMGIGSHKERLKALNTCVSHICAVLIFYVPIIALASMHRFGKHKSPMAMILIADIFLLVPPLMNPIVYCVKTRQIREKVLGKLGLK
Method in brief: as §1

UniProt Q8VH20 = molecular target: T7, UniProt Q8VH20
T7 sequence (whole entry): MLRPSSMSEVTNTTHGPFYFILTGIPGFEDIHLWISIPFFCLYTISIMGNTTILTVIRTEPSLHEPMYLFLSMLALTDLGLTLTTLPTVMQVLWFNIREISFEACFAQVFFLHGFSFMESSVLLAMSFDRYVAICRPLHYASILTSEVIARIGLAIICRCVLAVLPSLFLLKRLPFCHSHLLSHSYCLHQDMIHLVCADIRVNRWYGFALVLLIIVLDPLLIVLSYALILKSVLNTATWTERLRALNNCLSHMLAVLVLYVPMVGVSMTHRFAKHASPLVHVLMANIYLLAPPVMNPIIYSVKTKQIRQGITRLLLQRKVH
Method in brief: as §1

UniProt Q8VH21 = molecular target: T8, UniProt Q8VH21
T8 sequence (whole entry): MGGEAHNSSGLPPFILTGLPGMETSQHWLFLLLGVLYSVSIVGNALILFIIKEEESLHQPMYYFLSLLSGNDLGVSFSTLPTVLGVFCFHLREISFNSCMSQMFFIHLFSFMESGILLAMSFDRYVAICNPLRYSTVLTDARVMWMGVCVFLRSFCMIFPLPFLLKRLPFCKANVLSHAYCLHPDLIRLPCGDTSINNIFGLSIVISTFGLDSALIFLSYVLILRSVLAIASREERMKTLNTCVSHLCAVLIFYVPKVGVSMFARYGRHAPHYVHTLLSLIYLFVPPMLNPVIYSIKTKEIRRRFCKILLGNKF
Method in brief: as §1

UniProt Q924H8 = molecular target: T9, UniProt Q924H8
T9 sequence (whole entry): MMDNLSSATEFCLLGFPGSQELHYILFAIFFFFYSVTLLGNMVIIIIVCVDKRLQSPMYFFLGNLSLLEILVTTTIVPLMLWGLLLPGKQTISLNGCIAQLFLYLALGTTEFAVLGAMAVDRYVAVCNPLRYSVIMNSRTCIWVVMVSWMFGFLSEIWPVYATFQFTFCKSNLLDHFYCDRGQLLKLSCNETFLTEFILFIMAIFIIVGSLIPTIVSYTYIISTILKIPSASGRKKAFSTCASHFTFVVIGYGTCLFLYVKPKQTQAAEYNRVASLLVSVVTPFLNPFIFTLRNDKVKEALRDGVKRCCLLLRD
Method in brief: as §1

UniProt Q9EPN9 = molecular target: T10, UniProt Q9EPN9
T10 sequence (whole entry): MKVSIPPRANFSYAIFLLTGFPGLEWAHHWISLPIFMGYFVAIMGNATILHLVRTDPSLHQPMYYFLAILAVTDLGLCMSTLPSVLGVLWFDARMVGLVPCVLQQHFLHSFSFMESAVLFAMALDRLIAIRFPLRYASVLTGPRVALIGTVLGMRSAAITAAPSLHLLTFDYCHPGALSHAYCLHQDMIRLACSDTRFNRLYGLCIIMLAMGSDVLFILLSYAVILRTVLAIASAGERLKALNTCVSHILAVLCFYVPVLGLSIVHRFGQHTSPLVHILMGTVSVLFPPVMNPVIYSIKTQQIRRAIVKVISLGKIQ
Method in brief: as §1

UniProt Q9R0K2 = molecular target: UniProt Q9R0K2
Sequence of UniProt Q9R0K2 (Q9R0K2 as listed by the source): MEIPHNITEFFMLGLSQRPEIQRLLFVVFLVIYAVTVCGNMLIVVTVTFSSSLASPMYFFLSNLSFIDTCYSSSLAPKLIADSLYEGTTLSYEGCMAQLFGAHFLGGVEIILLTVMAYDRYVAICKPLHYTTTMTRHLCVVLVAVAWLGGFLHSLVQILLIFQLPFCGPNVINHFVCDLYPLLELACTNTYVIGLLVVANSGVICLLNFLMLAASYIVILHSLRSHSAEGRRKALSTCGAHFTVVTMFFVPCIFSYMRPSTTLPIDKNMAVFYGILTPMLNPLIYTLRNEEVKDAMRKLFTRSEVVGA
Method in brief: as §1

UniProt Q9WU86 = molecular target: T11, UniProt Q9WU86
T11 sequence (whole entry): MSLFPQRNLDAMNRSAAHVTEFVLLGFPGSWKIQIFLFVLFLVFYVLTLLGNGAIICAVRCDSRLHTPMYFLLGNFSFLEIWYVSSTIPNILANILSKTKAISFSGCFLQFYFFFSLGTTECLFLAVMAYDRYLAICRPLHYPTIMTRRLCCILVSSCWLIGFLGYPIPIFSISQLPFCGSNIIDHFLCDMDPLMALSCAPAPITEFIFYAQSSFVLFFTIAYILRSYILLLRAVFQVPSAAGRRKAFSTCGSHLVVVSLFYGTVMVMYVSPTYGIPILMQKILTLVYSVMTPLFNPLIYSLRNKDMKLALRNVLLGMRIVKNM
Method in brief: as §1

UniProt Q8VH18 = molecular target: T12, UniProt Q8VH18
T12 sequence (whole entry): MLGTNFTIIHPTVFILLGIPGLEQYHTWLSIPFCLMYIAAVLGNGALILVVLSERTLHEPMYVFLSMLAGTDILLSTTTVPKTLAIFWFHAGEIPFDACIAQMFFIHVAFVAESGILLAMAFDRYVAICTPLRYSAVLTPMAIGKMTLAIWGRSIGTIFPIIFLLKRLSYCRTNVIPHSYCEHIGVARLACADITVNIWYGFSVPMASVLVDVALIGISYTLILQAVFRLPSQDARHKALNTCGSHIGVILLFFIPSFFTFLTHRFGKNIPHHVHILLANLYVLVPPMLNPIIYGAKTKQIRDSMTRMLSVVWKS
Method in brief: as §1

UniProt Q99NH4 = molecular target: T13, UniProt Q99NH4
T13 sequence (whole entry): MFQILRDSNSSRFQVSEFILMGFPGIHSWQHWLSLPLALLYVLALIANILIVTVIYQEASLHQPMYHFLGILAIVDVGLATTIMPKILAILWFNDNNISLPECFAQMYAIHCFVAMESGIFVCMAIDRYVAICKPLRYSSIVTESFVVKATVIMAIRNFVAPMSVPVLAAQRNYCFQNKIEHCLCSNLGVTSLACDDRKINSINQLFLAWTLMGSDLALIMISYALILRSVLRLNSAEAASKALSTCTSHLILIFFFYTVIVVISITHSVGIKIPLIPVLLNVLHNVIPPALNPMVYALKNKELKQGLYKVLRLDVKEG
Method in brief: as §1

UniProt Q9WU94 = molecular target: T14, UniProt Q9WU94
T14 sequence (whole entry): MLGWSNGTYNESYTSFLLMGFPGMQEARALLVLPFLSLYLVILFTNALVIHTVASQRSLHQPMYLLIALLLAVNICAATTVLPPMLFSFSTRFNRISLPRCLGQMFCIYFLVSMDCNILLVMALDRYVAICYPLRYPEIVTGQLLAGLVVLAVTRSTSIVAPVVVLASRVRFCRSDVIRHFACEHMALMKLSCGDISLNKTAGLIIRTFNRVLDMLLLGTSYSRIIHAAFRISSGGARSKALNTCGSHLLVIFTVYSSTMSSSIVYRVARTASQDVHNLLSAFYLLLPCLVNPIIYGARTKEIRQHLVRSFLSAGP
Method in brief: as §1

UniProt Q920P1 = molecular target: T15, UniProt Q920P1
T15 sequence (whole entry): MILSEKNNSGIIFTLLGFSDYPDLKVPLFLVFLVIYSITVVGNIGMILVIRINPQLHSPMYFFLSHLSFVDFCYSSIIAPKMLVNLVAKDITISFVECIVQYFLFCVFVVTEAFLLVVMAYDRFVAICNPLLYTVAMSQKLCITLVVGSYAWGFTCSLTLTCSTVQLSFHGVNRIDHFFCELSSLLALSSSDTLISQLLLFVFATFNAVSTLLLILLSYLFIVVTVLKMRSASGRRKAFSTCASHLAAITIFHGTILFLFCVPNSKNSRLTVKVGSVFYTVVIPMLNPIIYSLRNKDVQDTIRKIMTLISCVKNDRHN
Method in brief: as §1

UniProt Q920P2 = molecular target: T16, UniProt Q920P2
T16 sequence (whole entry): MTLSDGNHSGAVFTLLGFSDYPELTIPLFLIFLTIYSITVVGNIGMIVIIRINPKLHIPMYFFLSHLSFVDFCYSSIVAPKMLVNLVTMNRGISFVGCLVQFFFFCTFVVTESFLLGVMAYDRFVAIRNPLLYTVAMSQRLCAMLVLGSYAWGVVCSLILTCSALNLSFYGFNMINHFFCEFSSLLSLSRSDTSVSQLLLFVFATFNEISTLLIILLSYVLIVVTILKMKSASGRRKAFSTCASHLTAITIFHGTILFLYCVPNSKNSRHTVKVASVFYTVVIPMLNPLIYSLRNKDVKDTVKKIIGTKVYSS
Method in brief: as §1

Structure (SMILES)	odorant receptor agonist call (UniProt Q8VGX8)	odorant receptor agonist call (UniProt Q8VGY6)	odorant receptor agonist call (UniProt Q8VGZ2)	odorant receptor agonist call (UniProt Q8VGZ7)	odorant receptor agonist call (UniProt Q8VH10)	odorant receptor agonist call (UniProt Q8VH16)	odorant receptor agonist call (UniProt Q8VH20)	odorant receptor agonist call (UniProt Q8VH21)	odorant receptor agonist call (UniProt Q924H8)	odorant receptor agonist call (UniProt Q9EPN9)	odorant receptor agonist call (UniProt Q9R0K2)	odorant receptor agonist call (UniProt Q9WU86)	odorant receptor agonist call (UniProt Q8VH18)	odorant receptor agonist call (UniProt Q99NH4)	odorant receptor agonist call (UniProt Q9WU94)	odorant receptor agonist call (UniProt Q920P1)	odorant receptor agonist call (UniProt Q920P2)
CCCCCCCCS	inactive	inactive	inactive	inactive	inactive	inactive	inactive	inactive	inactive	inactive	inactive	inactive					
CCCCCCCCCC(=O)[O-].[H+]	active	inactive	active	inactive	inactive	inactive	active	inactive	inactive	inactive	inactive	inactive	inactive	inactive	inactive		
CCCCCCCCCCO	inactive	inactive	inactive	inactive	inactive	inactive	inactive	inactive	inactive	inactive	inactive	inactive		inactive			
CCCCCCCC(C)=O	inactive	inactive	inactive	inactive	inactive	inactive	inactive	inactive	inactive	inactive	inactive	inactive					
CCCCOC=O	inactive	inactive	inactive	inactive	inactive	inactive	inactive	inactive	inactive	inactive	inactive	inactive					
CC(C)=CCCC(C)=CCO	inactive	inactive	inactive	inactive	inactive	inactive	inactive	inactive	inactive	inactive	active	inactive				inactive	inactive
O=C1Cc2ccccc2O1	inactive	inactive	inactive	inactive	inactive	inactive	inactive	inactive	inactive	inactive	inactive	inactive					
CCOC(=O)C(C)C	inactive	inactive	inactive	inactive	inactive	inactive	inactive	inactive	inactive	inactive	inactive	inactive					
C=C(C)C1CCC(C)C(=O)C1 (centres undefined)	inactive	inactive	inactive	inactive	inactive	inactive	inactive	inactive	inactive	inactive	inactive	inactive					
